Measurements as given in ChEMBL document CHEMBL5376013, “Design, synthesis and biological evaluation of novel morpholinopyrimidine-5-carbonitrile derivatives as dual PI3K/mTOR inhibitors” (RSC Med Chem, 2024).

Columns and labels:
Assay type in all cases: functional
Settings in all cases: read-out: GI
CCRF-CEM = test: Antitumor activity against human CCRF-CEM cells assessed as growth inhibition at 10 uM relative to control
Outline: (§1)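 After drug addition, plates were incubated 48 h at 37 °C under 5% CO2. Adherent cells were fixed with cold TCA (10% final, 60 min, 4 °C) and suspension cells with 16% final TCA. Staining used 0.4% SRB in 1% acetic acid, solubilized in 10 mM trizma, read at A515. Percent growth was calculated from time-zero, control and treated absorbances.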

K562 = test: Antitumor activity against human K562 cells assessed as growth inhibition at 10 uM relative to control; outline: as §1
MOLT-4 = test: Antitumor activity against human MOLT-4 cells assessed as growth inhibition at 10 uM relative to control; outline: as §1
RPMI-8226 = test: Antitumor activity against human RPMI-8226 cells assessed as growth inhibition at 10 uM relative to control; outline: as §1
EKVX = test: Antitumor activity against human EKVX cells assessed as growth inhibition at 10 uM relative to control; outline: as §1
NCI-H226 = test: Antitumor activity against human NCI-H226 cells assessed as growth inhibition at 10 uM relative to control; outline: as §1
NCI-H23 = test: Antitumor activity against human NCI-H23 cells assessed as growth inhibition at 10 uM relative to control; outline: as §1
NCI-H322M = test: Antitumor activity against human NCI-H322M cells assessed as growth inhibition at 10 uM relative to control; outline: as §1
NCI-H522 = test: Antitumor activity against human NCI-H522 cells assessed as growth inhibition at 10 uM relative to control; outline: as §1
COLO 205 = test: Antitumor activity against human COLO 205 cells assessed as growth inhibition at 10 uM relative to control; outline: as §1
HCT-116 = test: Antitumor activity against human HCT-116 cells assessed as growth inhibition at 10 uM relative to control; outline: as §1
HCT-15 = test: Antitumor activity against human HCT-15 cells assessed as growth inhibition at 10 uM relative to control; outline: as §1
HT-29 = test: Antitumor activity against human HT-29 cells assessed as growth inhibition at 10 uM relative to control; outline: as §1
KM12 = test: Antitumor activity against human KM12 cells assessed as growth inhibition at 10 uM relative to control; outline: as §1
SW-620 = test: Antitumor activity against human SW-620 cells assessed as growth inhibition at 10 uM relative to control
Outline: (§2)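 Drug exposure 48 h at 37 °C, 5% CO2. Adherent cells fixed with cold TCA (10% final), suspension cells with TCA (16% final). Stained with 0.4% SRB in 1% acetic acid, dissolved in 10 mM Tris, A515. Growth relative to time-zero and untreated control.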

SF-268 = test: Antitumor activity against human SF-268 cells assessed as growth inhibition at 10 uM relative to control; outline: as §1
SF-539 = test: Antitumor activity against human SF-539 cells assessed as growth inhibition at 10 uM relative to control; outline: as §1
SNB-19 = test: Antitumor activity against human SNB-19 cells assessed as growth inhibition at 10 uM relative to control; outline: as §2
SNB-75 = test: Antitumor activity against human SNB-75 cells assessed as growth inhibition at 10 uM relative to control; outline: as §2
U-251 = test: Antitumor activity against human U-251 cells assessed as growth inhibition at 10 uM relative to control; outline: as §2
LOX IMVI = test: Antitumor activity against human LOX IMVI cells assessed as growth inhibition at 10 uM relative to control; outline: as §1
Malme-3M = test: Antitumor activity against human Malme-3M cells assessed as growth inhibition at 10 uM relative to control; outline: as §1
M14 = test: Antitumor activity against human M14 cells assessed as growth inhibition at 10 uM relative to control; outline: as §1
MDA-MB-435 = test: Antitumor activity against human MDA-MB-435 cells assessed as growth inhibition at 10 uM relative to control; outline: as §1
SK-MEL-2 = test: Antitumor activity against human SK-MEL-2 cells assessed as growth inhibition at 10 uM relative to control; outline: as §1
SK-MEL-28 = test: Antitumor activity against human SK-MEL-28 cells assessed as growth inhibition at 10 uM relative to control; outline: as §2
SK-MEL-5 = test: Antitumor activity against human SK-MEL-5 cells assessed as growth inhibition at 10 uM relative to control; outline: as §2
UACC-257 = test: Antitumor activity against human UACC-257 cells assessed as growth inhibition at 10 uM relative to control; outline: as §2
UACC-62 = test: Antitumor activity against human UACC-62 cells assessed as growth inhibition at 10 uM relative to control; outline: as §2
OVCAR-3 = test: Antitumor activity against human OVCAR-3 cells assessed as growth inhibition at 10 uM relative to control; outline: as §1
OVCAR-5 = test: Antitumor activity against human OVCAR-5 cells assessed as growth inhibition at 10 uM relative to control; outline: as §1
OVCAR-8 = test: Antitumor activity against human OVCAR-8 cells assessed as growth inhibition at 10 uM relative to control; outline: as §1
NCI/ADR-RES = test: Antitumor activity against human NCI-ADR-RES cells assessed as growth inhibition at 10 uM relative to control; outline: as §1
SK-OV-3 = test: Antitumor activity against human SK-OV-3 cells assessed as growth inhibition at 10 uM relative to control; outline: as §2
786-0 = test: Antitumor activity against human 786-0 cells assessed as growth inhibition at 10 uM relative to control; outline: as §1
A498 = test: Antitumor activity against human A498 cells assessed as growth inhibition at 10 uM relative to control; outline: as §1
ACHN = test: Antitumor activity against human ACHN cells assessed as growth inhibition at 10 uM relative to control; outline: as §1
CAKI-1 = test: Antitumor activity against human CAKI-1 cells assessed as growth inhibition at 10 uM relative to control; outline: as §1
RXF 393 = test: Antitumor activity against human RXF 393 cells assessed as growth inhibition at 10 uM relative to control; outline: as §1
SN12C = test: Antitumor activity against human SN12C cells assessed as growth inhibition at 10 uM relative to control; outline: as §2
TK-10 = test: Antitumor activity against human TK-10 cells assessed as growth inhibition at 10 uM relative to control; outline: as §2
PC-3 = test: Antitumor activity against human PC-3 cells assessed as growth inhibition at 10 uM relative to control; outline: as §1
DU-145 = test: Antitumor activity against human DU-145 cells assessed as growth inhibition at 10 uM relative to control; outline: as §1
MCF7 = test: Antitumor activity against human MCF7 cells assessed as growth inhibition at 10 uM relative to control; outline: as §1
BT-549 = test: Antitumor activity against human BT-549 cells assessed as growth inhibition at 10 uM relative to control; outline: as §1
T47D = test: Antitumor activity against human T47D cells assessed as growth inhibition at 10 uM relative to control; outline: as §2

N#Cc1c(-c2ccc(Cl)cc2)nc(NN2C(=O)c3ccccc3C2=O)nc1N1CCOCC1
inhibition of growth at 10 µM (CCRF-CEM): < 1% | inhibition of growth at 10 µM (K562): < 1% | inhibition of growth at 10 µM (MOLT-4): < 1% | inhibition of growth at 10 µM (RPMI-8226): < 1% | inhibition of growth at 10 µM (EKVX): < 1% | inhibition of growth at 10 µM (NCI-H226): < 1% | inhibition of growth at 10 µM (NCI-H23): < 1% | inhibition of growth at 10 µM (NCI-H322M): < 1% | inhibition of growth at 10 µM (NCI-H522): < 1% | inhibition of growth at 10 µM (COLO 205): < 1% | inhibition of growth at 10 µM (HCT-116): < 1% | inhibition of growth at 10 µM (HCT-15): < 1% | inhibition of growth at 10 µM (HT-29): < 1% | inhibition of growth at 10 µM (KM12): < 1% | inhibition of growth at 10 µM (SW-620): < 1% | inhibition of growth at 10 µM (SF-268): < 1% | inhibition of growth at 10 µM (SF-539): < 1% | inhibition of growth at 10 µM (SNB-19): < 1% | inhibition of growth at 10 µM (SNB-75): 15.4% | inhibition of growth at 10 µM (U-251): < 1% | inhibition of growth at 10 µM (LOX IMVI): < 1% | inhibition of growth at 10 µM (Malme-3M): < 1% | inhibition of growth at 10 µM (M14): < 1% | inhibition of growth at 10 µM (MDA-MB-435): < 1% | inhibition of growth at 10 µM (SK-MEL-2): < 1% | inhibition of growth at 10 µM (SK-MEL-28): < 1% | inhibition of growth at 10 µM (SK-MEL-5): < 1% | inhibition of growth at 10 µM (UACC-257): < 1% | inhibition of growth at 10 µM (UACC-62): < 1% | inhibition of growth at 10 µM (OVCAR-3): < 1% | inhibition of growth at 10 µM (OVCAR-5): < 1% | inhibition of growth at 10 µM (OVCAR-8): < 1% | inhibition of growth at 10 µM (NCI/ADR-RES): < 1% | inhibition of growth at 10 µM (SK-OV-3): < 1% | inhibition of growth at 10 µM (786-0): < 1% | inhibition of growth at 10 µM (A498): < 1% | inhibition of growth at 10 µM (ACHN): < 1% | inhibition of growth at 10 µM (CAKI-1): < 1% | inhibition of growth at 10 µM (RXF 393): < 1% | inhibition of growth at 10 µM (SN12C): < 1% | inhibition of growth at 10 µM (TK-10): < 1% | inhibition of growth at 10 µM (PC-3): < 1% | inhibition of growth at 10 µM (DU-145): < 1% | inhibition of growth at 10 µM (MCF7): 1% | inhibition of growth at 10 µM (BT-549): < 1% | inhibition of growth at 10 µM (T47D): < 1%
